Experimental data: ChEMBL document CHEMBL1129311, “Antitumor agents. 166. Synthesis and biological evaluation of 5,6,7,8-substituted-2-phenylthiochromen-4-ones” (J Med Chem, 1996)
Converted amounts (≈) assume the structure as drawn. The source made the active and inactive calls. The calls are words filed in the database; no cut-off is given here.

What was measured:
A549 = assay: Effective dose against 50% reduction in Human lung carcinoma (A-549) cell number after 3-day incubation.; format: functional, cell-based
H9 [1] = assay: Effective dose against growth of HIV infected H9 lymphocytes by 50%; format: functional; conditions: Homo sapiens, read-out: ED50 (the source's name)
H9 [2] = assay: Inhibitory activity against growth of uninfected H9 lymphocytes by 50%; format: functional, cell-based; conditions: Homo sapiens
How it was run: (§1)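 Uninfected H9 cultures exposed to compound diluted in medium for 4 days at 37 °C. Cell density counted in a Coulter counter; IC₅₀ determined.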

HCT-8 [3] = assay: Effective dose against 50% reduction in Human ileocecal carcinoma (HCT-8) cell number after 3-day incubation.; format: functional, cell-based
KB [4] = assay: Effective dose against 50% reduction in Human epidermoid carcinoma of the nasopharynx (KB) cell number after 3-day incubation; - indicates inactive; format: functional, cell-based
P388 [5] = assay: Effective dose against 50% reduction in Murine leukemia (P-388) cell number after 3-day incubation; - indicates inactive; format: functional, cell-based; conditions: Mus musculus
RPMI [6] = assay: Effective dose against 50% reduction in Human melanoma (RPMI)cell number after 3-day incubation; format: functional; conditions: 72 h, read-out: ED50 (the source's name)
TE-671 [7] = assay: Effective dose against 50% reduction in Human CNS tumor (TE671) cell number after 3-day incubation; format: functional; conditions: TE-671, 72 h, read-out: ED50 (the source's name)
[8] = Therapeutic index valued has been determined in H9 cells; format: cell-based; conditions: human, read-out: Therapeutic index
[9] = molecular target: T1, DNA topoisomerase 1 (Homo sapiens) (UniProt P11387); assay: Inhibitory activity against DNA topoisomerase I at dose 100 uM
T1 sequence (whole entry): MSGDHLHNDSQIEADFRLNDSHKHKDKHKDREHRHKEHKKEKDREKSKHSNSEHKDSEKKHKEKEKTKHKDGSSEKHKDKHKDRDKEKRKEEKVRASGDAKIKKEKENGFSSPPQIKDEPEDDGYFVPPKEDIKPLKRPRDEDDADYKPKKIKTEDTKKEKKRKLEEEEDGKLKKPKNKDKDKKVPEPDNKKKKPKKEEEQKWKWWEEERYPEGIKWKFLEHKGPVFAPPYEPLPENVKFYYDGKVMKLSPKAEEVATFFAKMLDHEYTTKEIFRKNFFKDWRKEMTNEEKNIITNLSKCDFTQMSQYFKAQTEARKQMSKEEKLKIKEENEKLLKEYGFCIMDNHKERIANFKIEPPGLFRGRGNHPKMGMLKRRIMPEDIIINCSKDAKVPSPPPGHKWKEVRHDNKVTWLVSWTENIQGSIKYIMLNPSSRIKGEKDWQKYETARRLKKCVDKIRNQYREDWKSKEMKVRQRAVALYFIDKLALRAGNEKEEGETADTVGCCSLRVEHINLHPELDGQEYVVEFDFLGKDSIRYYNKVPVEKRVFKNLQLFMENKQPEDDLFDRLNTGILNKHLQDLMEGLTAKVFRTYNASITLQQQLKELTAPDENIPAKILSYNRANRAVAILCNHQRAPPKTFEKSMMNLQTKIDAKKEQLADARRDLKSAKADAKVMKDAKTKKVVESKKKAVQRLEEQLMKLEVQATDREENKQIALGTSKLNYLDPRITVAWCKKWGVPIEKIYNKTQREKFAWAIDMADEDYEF
How it was run: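 Topo I activity read as ATP-independent relaxation of supercoiled plasmid DNA. Test compound at 100 µM; % inhibition is relative to enzyme and DNA control reactions. Camptothecin served as the positive inhibitor control.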

[10] = molecular target: DNA topoisomerase II (Homo sapiens) (UniProt P11388+Q02880); assay: Inhibitory activity against DNA topoisomerase II at dose 100 uM; format: protein assay
How it was run: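 Topo II activity read as ATP-dependent unknotting of P4 DNA. Test compound at 100 µM; % inhibition is relative to enzyme and DNA control reactions. VP-16 served as the reference inhibitor.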

H9 [11] = assay: Effective dose against growth of HIV infected H9 lymphocytes; format: functional; conditions: Homo sapiens, read-out: ED50 (the source's name)
H9 [12] = assay: Inhibitory activity against growth of uninfected H9 lymphocytes; format: functional, cell-based; conditions: Homo sapiens; how it was run: as §1
P388 [13] = assay: Effective dose against 50% reduction in Murine leukemia (P-388) cell number after 3-day incubation; format: functional; conditions: Mus musculus, P388, 72 h; read-out: ED50 (the source's name)
TE-671 [14] = assay: Effective dose against 50% reduction in Human CNS tumor (TE671) cell number after 3-day incubation; - indicates inactive; format: functional, cell-based
KB [15] = assay: Cellular protein-linked DNA breaks in KB oral carcinoma cell culture treated in triplicate at 50 uM for 1 hr; format: functional, Homo sapiens
How it was run: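 Read-out is potassium-SDS precipitable cpm in treated KB cultures, expressed as fold.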

RPMI [16] = assay: Effective dose against 50% reduction in Human melanoma (RPMI)cell number after 3-day incubation; - indicates inactive; format: functional, cell-based
HCT-8 [17] = assay: Effective dose against 50% reduction in Human ileocecal carcinoma (HCT-8) cell number after 3-day incubation; format: functional; conditions: HCT-8, 72 h, read-out: ED50 (the source's name)
KB [18] = assay: Effective dose against 50% reduction in Human epidermoid carcinoma of the nasopharynx (KB) cell number after 3-day incubation; format: functional; conditions: 72 h, read-out: ED50 (the source's name)
Tubulin alpha chain = Tubulin alpha chain (Sus scrofa, UniProt P02550); assay: Inhibitory activity of the compound against tubulin polymerization; format: functional
Chain of Tubulin alpha chain (P02550 whole entry, looked up): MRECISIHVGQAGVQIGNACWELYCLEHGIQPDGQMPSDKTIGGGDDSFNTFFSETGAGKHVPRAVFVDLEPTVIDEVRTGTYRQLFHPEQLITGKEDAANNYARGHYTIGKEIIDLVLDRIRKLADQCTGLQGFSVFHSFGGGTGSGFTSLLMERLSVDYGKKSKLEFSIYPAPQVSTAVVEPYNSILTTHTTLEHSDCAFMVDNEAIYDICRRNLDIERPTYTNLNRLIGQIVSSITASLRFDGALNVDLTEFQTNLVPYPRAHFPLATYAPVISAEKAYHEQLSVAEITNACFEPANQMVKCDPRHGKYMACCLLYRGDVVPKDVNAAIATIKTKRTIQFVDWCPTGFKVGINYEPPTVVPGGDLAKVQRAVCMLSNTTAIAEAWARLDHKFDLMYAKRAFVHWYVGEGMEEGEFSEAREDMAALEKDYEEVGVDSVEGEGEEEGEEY

With O=c1cc(-c2ccccc2)sc2ccc(O)cc12 the ED50 (A549) was “inactive”, the EC50 (H9 [1]) was 9.5 µg/mL (≈ 37.4 µM) and the IC50 (H9 [2]) was 40 µg/mL (≈ 157 µM). The ED50 (HCT-8 [3]) was “inactive”, the ED50 (KB [4]) was “inactive” and the ED50 (P388 [5]) was “inactive”. The EC50 (RPMI [6]) was 0.55 µg/mL (≈ 2.16 µM), the EC50 (TE-671 [7]) was 2.87 µg/mL (≈ 11.3 µM) and the selectivity ratio [8] was 4.2.
With Nc1cccc2sc(-c3ccccc3)cc(=O)c12 the ED50 (A549) was “inactive”, the inhibition [9] was 100% and the inhibition [10] was 0%. The EC50 (H9 [11]) was 20 µg/mL (≈ 78.9 µM), the IC50 (H9 [12]) was 50 µg/mL (≈ 197 µM) and the ED50 (HCT-8 [3]) was “inactive”. The ED50 (KB [4]) was “inactive”, the EC50 (P388 [13]) was 9.31 µg/mL (≈ 36.8 µM) and the ED50 (TE-671 [14]) was “inactive”. The selectivity ratio [8] was 2.5, the Activity (KB [15]) was 1 and the ED50 (RPMI [16]) was “inactive”.
With O=c1cc(-c2ccccc2)sc2cc(O)c(O)cc12 the ED50 (A549) was “inactive”, the inhibition [9] was 100% and the inhibition [10] was 0%. The EC50 (H9 [11]) was 0.8 µg/mL (≈ 2.96 µM), the IC50 (H9 [12]) was 1.8 µg/mL (≈ 6.66 µM) and the EC50 (HCT-8 [17]) was 1.45 µg/mL (≈ 5.36 µM). For the same compound, the EC50 (P388 [13]) was 4.51 µg/mL (≈ 16.7 µM), the EC50 (RPMI [6]) was 3.92 µg/mL (≈ 14.5 µM) and the EC50 (TE-671 [7]) was 5.5 µg/mL (≈ 20.3 µM). The selectivity ratio [8] was 2.3, the Activity (KB [15]) was 1 and the EC50 (KB [18]) was 5.5 µg/mL (≈ 20.3 µM).
With O=c1cc(-c2ccccc2)sc2ccccc12 the ED50 (A549) was “inactive”, the ED50 (HCT-8 [3]) was “inactive” and the ED50 (KB [4]) was “inactive”. For the same compound, the ED50 (P388 [5]) was “inactive”, the ED50 (TE-671 [14]) was “inactive” and the ED50 (RPMI [16]) was “inactive”.
For COc1ccc2c(=O)cc(-c3ccccc3)sc2c1, the ED50 (A549) was “inactive”, the EC50 (HCT-8 [17]) was 9.16 µg/mL (≈ 34.1 µM) and the ED50 (P388 [5]) was “inactive”. The ED50 (TE-671 [14]) was “inactive”, the ED50 (RPMI [16]) was “inactive” and the EC50 (KB [18]) was 5.5 µg/mL (≈ 20.5 µM).
With COc1cc2sc(-c3ccccc3)cc(=O)c2cc1OC the ED50 (A549) was “inactive”, the EC50 (HCT-8 [17]) was 9.33 µg/mL (≈ 31.3 µM) and the ED50 (P388 [5]) was “inactive”. The EC50 (RPMI [6]) was 8.89 µg/mL (≈ 29.8 µM), the ED50 (TE-671 [14]) was “inactive” and the EC50 (KB [18]) was 4.23 µg/mL (≈ 14.2 µM).
Nc1ccc2sc(-c3ccccc3)cc(=O)c2c1 showed an EC50 (H9 [11]) of 7 µg/mL (≈ 27.6 µM), an IC50 (H9 [12]) of 7.5 µg/mL (≈ 29.6 µM) and a selectivity ratio [8] of 1.1.
With COc1cccc(-c2cc(O)c3cc(N4CCCC4)ccc3n2)c1 the inhibition [10] was 0%.
With Oc1cc(-c2ccccc2)nc2c(S)cccc12 the EC50 (H9 [11]) was 12 µg/mL (≈ 47.4 µM), the IC50 (H9 [12]) was 35 µg/mL (≈ 138 µM) and the selectivity ratio [8] was 2.9.
In the case of COc1ccc(-c2oc3c(OC)c(OC)c(OC)c(O)c3c(=O)c2OC)cc1O, the IC50 (Tubulin alpha chain) is reported as 830 nM.
For COc1cccc(-c2cc(=O)c3cc(OC)c(OC)cc3s2)c1, the ED50 (A549) was “inactive”, the EC50 (HCT-8 [17]) was 6.35 µg/mL (≈ 19.3 µM) and the EC50 (P388 [13]) was 0.61 µg/mL (≈ 1.86 µM). The EC50 (RPMI [6]) was 5.5 µg/mL (≈ 16.7 µM), the ED50 (TE-671 [14]) was “inactive” and the EC50 (KB [18]) was 5.5 µg/mL (≈ 16.7 µM).
